Source: PubChem (several laboratories)
EP2 mod = modulators of human EP2 prostaglandin E2 receptor. P43116. EP2-expressing cells, cAMP HTRF FRET, PGE2 co-stimulation. induction, % at 25 µM. 0.83% of 260,000 active. AID 940;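 active = compounds whose cAMP rise, as percent of the full-agonist control response, exceeds 60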;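 also: rat C6 glioma line stably carrying human EP2 under a CMV promoter; the protocol text gives 20 µM as final concentration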
Target sequence (P43116 whole entry, looked up): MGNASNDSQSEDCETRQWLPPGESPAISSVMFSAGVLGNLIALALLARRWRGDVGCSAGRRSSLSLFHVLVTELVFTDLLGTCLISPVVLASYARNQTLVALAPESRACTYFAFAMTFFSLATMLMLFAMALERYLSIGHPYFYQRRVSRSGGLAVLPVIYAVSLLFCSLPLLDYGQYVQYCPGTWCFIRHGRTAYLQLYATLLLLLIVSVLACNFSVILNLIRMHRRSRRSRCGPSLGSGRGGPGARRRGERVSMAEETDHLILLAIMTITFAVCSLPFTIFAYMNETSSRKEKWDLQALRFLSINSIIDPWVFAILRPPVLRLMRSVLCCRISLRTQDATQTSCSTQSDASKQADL
NPY-Y1 PAM-ag = potentiates or activates human NPY-Y1 receptor; NPY-Y1 expressing cells, potentiator/agonist activation; activation, % at 3.6 µM; 0.37% of 220,000 active; AID 1304; in the data active = activation above about 33%, passing the limit was not always enough;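 also: cells stimulated with NPY at EC10 then isoproterenol at EC100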
NPY2 pot ag = potentiates or activates human NPY-Y2 receptor. P49146. cells expressing NPY-Y2, potentiator/agonist read-out. activation, % at 3.6 µM. 0.45% of 220,000 active; in the data active = activation above about 27%;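 also: cells stimulated with NPY near EC25 plus isoproterenol at EC100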
Target sequence (P49146 whole entry, looked up): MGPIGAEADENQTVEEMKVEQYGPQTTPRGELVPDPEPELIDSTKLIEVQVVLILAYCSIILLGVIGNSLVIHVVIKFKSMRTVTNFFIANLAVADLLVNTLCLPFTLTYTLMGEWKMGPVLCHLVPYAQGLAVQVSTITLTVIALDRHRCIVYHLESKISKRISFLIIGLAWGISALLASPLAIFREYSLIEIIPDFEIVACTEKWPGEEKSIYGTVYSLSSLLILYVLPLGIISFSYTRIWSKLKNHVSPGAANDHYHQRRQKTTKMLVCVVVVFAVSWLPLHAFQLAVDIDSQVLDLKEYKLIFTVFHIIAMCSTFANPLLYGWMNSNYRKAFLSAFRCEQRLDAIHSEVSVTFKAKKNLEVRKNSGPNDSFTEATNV
NPY-Y1 antag = antagonists of human neuropeptide Y receptor Y1; HEK293-CNG Y1 cells, membrane potential fluorescence; NPY at EC95, then isoproterenol; P25929; inhibition, % at 3.6 µM; 1% of 200,000 active; AID 1040;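 active = inhibition above the campaign mean inhibition of all tested compounds plus 3 SD, cut at about 20% in these data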
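Assay system: HEK293 cells with Y1 receptor plus CNG channel | Probe or stimulus: NPY (25 nM), isoproterenol (1 µM), Ro 20-1724 (25 µM) | Timing: Compound incubation 1 h at room temperature, readout 45 min post-stimulation | Measured by: Membrane-potential fluorescent dye readout | Benchmarks: High control isoproterenol alone, low control NPY with isoproterenol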
NPY-Y2 antag = NPY-Y2 (human) receptor antagonism; P49146; NPY-Y2 expressing cells, antagonist mode; inhibition, % at 2.7 µM; 0.99% of 140,000 active; in the data active = inhibition above about 17%
EP2 antag = EP2 receptor (human) inhibition; C6 glioma cells expressing human EP2, cAMP TR-FRET; cells stimulated with saturating PGE2; inhibition, % at 25 µM; 0.52% of 260,000 active; AID 1422;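 active = percent inhibition above 40 after rounding to a whole number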;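 also: rat C6 glioma host cells with rolipram phosphodiesterase inhibitor present; the protocol text gives 20 µM as final concentration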
NPY1 antag ctr = antagonizes human NPY-Y1, counter-screen to NPY-Y2 antagonists | shares compounds with NPY-Y2 antag | 19% of 710 active | inhibition, % at 3.6 µM | cell-based NPY-Y1 antagonism counterscreen; in the data active = inhibition above about 20%;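 also: cells challenged with NPY then isoproterenol with cAMP sensed through a CNG channel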
NPY2 antag conf = confirmation of human neuropeptide Y receptor Y2 antagonists; shares compounds with NPY-Y2 antag; HEK293 NPY-Y2 CNG channel, membrane potential fluorescence; inhibition, % at 2.8 µM; 32% of 710 active; AID 1257;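 active = mean inhibition of triplicate wells above the hit cutoff set in the primary screen, cut at about 17% in these data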
Each line names hits and unclear results; the compound was inactive in the other large screens (follow-up assays come after a bar, where shown). A selection: hits, their analogues and other compounds. The true share with any hit is near 2.8%.

Cc1cccc(N2CCN(C(=O)C(Cc3ccccc3)n3cccc3)CC2)c1C (configuration not stated)	NPY-Y2 antag 26.3 | NPY1 antag ctr inactive | NPY2 antag conf inactive
COc1ccc(/C=N/NC(=O)c2cccc(OC(F)(F)C(F)F)c2)cc1O	NPY-Y2 antag 17.2 | NPY1 antag ctr inactive | NPY2 antag conf inactive
CCCCn1c(SCC(=O)N2CCN(c3ccccc3)CC2)nc2ccsc2c1=O	NPY-Y2 antag 20.4 | NPY1 antag ctr 25.0 | NPY2 antag conf inactive
COCCCn1c(SCc2ccc(OC)cc2)nc2cc(OC)c(OC)cc2c1=N	none
CC1=CC(C)(C)N(C(=O)CN2C(=O)c3ccccc3C2=O)c2ccccc21	none
O=C(NC1CCCCC1)C(c1ccc2ncccc2c1)N(Cc1ccc2c(c1)OCO2)C(=O)c1cccs1 (configuration not stated)	NPY-Y2 antag 23.7 | NPY1 antag ctr 20.3 | NPY2 antag conf inactive
Cc1nc(SCc2ccccc2)nc2c1CCCC2	none (no result: NPY-Y1 PAM-ag, NPY2 pot ag, NPY-Y1 antag, NPY-Y2 antag)
COc1ccc(/C=C/C(=O)NC(=S)Nc2ccc(S(=O)(=O)Nc3ccc(OC)nn3)cc2)cc1	none
Cc1cccc(OCCCOc2cccc3cccnc23)c1C	NPY-Y2 antag 21.0 | NPY1 antag ctr inactive | NPY2 antag conf inactive
CC(C)Cn1c(/C=C/c2ccccc2)nc2ccccc21	NPY-Y2 antag 17.7 | NPY1 antag ctr inactive | NPY2 antag conf inactive
CCCNC(=O)COC(=O)/C=C/c1ccc2c(c1)OCO2	NPY-Y2 antag 23.6 | NPY1 antag ctr inactive | NPY2 antag conf inactive
Cc1cc2oc(=O)cc(CN3CCN(S(=O)(=O)/C=C/c4ccccc4)CC3)c2cc1C	none
CCc1cccc(CC)c1NC(=O)COC(=O)c1ccccc1-c1nc2ccccc2s1	NPY-Y2 antag 19.7 | NPY1 antag ctr inactive | NPY2 antag conf 21.2
CCCCn1c(SCC(=O)Nc2ccccc2C(F)(F)F)nc2ccsc2c1=O	NPY-Y2 antag 28.8 | NPY1 antag ctr inactive | NPY2 antag conf inactive
CCCCC(CC)C(=O)NCC(C)NC(=O)C(CC)CCCC (configuration not stated)	NPY-Y2 antag 23.6 | NPY1 antag ctr inactive | NPY2 antag conf inactive
COc1ccc(/C=C/C(O)=C2/C(=O)N(C)C3(C)CC2c2ccccc2O3)cc1 (configuration not stated)	NPY-Y2 antag 21.2 | NPY1 antag ctr inactive | NPY2 antag conf inactive
Cc1occc1-c1nn(CC(=O)N2CCc3ccccc32)c(=O)o1	none (no result: NPY-Y1 PAM-ag, NPY2 pot ag, NPY-Y1 antag, NPY-Y2 antag)
O=C(NC1(c2ccc(F)cc2)CCCC1)c1ccc(S(=O)(=O)N2CCOCC2)cc1	none (no result: NPY-Y1 PAM-ag, NPY2 pot ag, NPY-Y1 antag, NPY-Y2 antag)
O=C(CN1C(=O)CSC1=O)N1CCN(c2ccccc2)CC1	none (no result: NPY-Y1 PAM-ag, NPY2 pot ag, NPY-Y1 antag, NPY-Y2 antag)
Cc1cccc(N2CCN(C(=O)CCCOc3ccccc3)CC2)c1C	NPY-Y2 antag 19.2 | NPY1 antag ctr inactive | NPY2 antag conf inactive
O=C(Nc1cccn(Cc2c(Cl)cccc2Cl)c1=O)c1ccccc1Cl	NPY-Y2 antag 22.9 | NPY1 antag ctr inactive | NPY2 antag conf inactive
O=C(Nc1cccc(N=Cc2cc(Br)cc(Br)c2O)c1)c1ccco1	NPY-Y2 antag 17.4 | NPY1 antag ctr inactive | NPY2 antag conf 24.6
C(#Cc1ccccc1)C[N+]1(CC#Cc2cccc3ccccc23)CCCC1	NPY-Y2 antag 17.8 | NPY1 antag ctr inactive | NPY2 antag conf inactive
COc1ccc(Cn2c(/C=C/c3ccccc3)nc3ccccc32)cc1	NPY-Y2 antag 36.2 | NPY1 antag ctr inactive | NPY2 antag conf 23.8
O=C(CSc1nc2ccccc2o1)Nc1ccc(N2CCOCC2)c(Cl)c1	none
CCOC(=O)N1CCN(C(=O)c2cnn3c(C(F)F)cc(-c4ccc(C)cc4)nc23)CC1	NPY-Y2 antag 17.2 | NPY1 antag ctr inactive | NPY2 antag conf inactive
COc1ccc(C(=O)/C=C/C(=O)N(Cc2ccc3c(c2)OCO3)C(C(=O)NC2CCCCC2)c2ccncc2)c(O)c1 (configuration not stated)	none
Cc1cc(C(=O)CSc2nnc(-c3ccccc3)n2Cc2ccc3c(c2)OCO3)c(C)n1C	none
CC(C)COc1ccc(C(=O)OC2CC(C)(C)OCC2CN(C)C)cc1 (configuration not stated)	NPY-Y2 antag 23.7 | NPY1 antag ctr inactive | NPY2 antag conf 30.5
O=C(Nc1cc(Cl)ccc1Oc1ccccc1)c1ccccc1F	none
O=C(c1sc2cc([N+](=O)[O-])ccc2c1Cl)N1CCOCC1	none
COc1ccc(CNC(=O)C(NC(C)=O)C(=O)Nc2ccc(OC)cc2)cc1 (configuration not stated)	NPY-Y2 antag 21.2 (no result: EP2 antag) | NPY1 antag ctr inactive | NPY2 antag conf inactive
COCCCNC(=S)N(Cc1ccco1)Cc1cc2ccc(OC)cc2[nH]c1=O	none (no result: NPY-Y1 PAM-ag, NPY2 pot ag, NPY-Y1 antag, NPY-Y2 antag)
CCC(CN1CCOCC1)NC(=O)Cc1cn(CC)c2ccccc12 (configuration not stated)	none (no result: NPY-Y1 PAM-ag, NPY2 pot ag, NPY-Y1 antag, NPY-Y2 antag)
Cc1ccc(OCCCOc2cccc3cccnc23)cc1C	none
CC(C)Nc1nc(NC(C)(C)C)nc(Oc2ccc(=O)[nH]n2)n1	none (no result: NPY-Y1 PAM-ag, NPY2 pot ag, NPY-Y1 antag, NPY-Y2 antag)
CCCn1c(=O)[nH]c2c(C(N)=O)nc(-c3ccccc3Cl)nc21	none (no result: NPY-Y1 PAM-ag, NPY2 pot ag, NPY-Y1 antag, NPY-Y2 antag, EP2 antag)
S=c1nc(-c2ccccc2)[nH]c2ccccc12	none (no result: NPY-Y2 antag)
CCOC(=O)CSC1=C(C#N)C(c2ccco2)C(C(=O)Nc2cccc(C(F)(F)F)c2)=C(C)N1 (configuration not stated)	NPY-Y2 antag 18.1 | NPY1 antag ctr inactive | NPY2 antag conf 18.7
CCOC(=O)C1=C(C)OC(N)=C(C#N)C1c1cccs1 (configuration not stated)	none (no result: NPY-Y2 antag)
CC1=CC(C)(C)N(S(=O)(=O)c2ccc(C)cc2)c2ccccc21	NPY-Y2 antag 20.4 | NPY1 antag ctr 31.1 | NPY2 antag conf 26.5
COc1cccc(CC(=O)N2CCC(n3nc(-c4ccco4)ccc3=O)CC2)c1	none (no result: NPY-Y1 PAM-ag, NPY2 pot ag, NPY-Y1 antag, NPY-Y2 antag, EP2 antag)
CN(CC(CC(=O)Nc1nncs1)c1ccccc1)S(=O)(=O)c1ccc(Br)cc1 (configuration not stated)	NPY-Y2 antag 17.9 | NPY1 antag ctr inactive | NPY2 antag conf inactive
CCOc1ccc(Cc2c(Cl)nc(SC)nc2N(C)C)cc1	NPY-Y2 antag 49.9 | NPY1 antag ctr 62.8 | NPY2 antag conf 50.4
O=C(CSc1nnc(-c2cccs2)n1Cc1ccccc1)NCc1ccc2c(c1)OCO2	none
Cc1ccc(-c2cc(C(F)F)n3ncc(C(=O)N4CCCC4)c3n2)cc1	none (no result: NPY-Y1 PAM-ag, NPY2 pot ag, NPY-Y1 antag, NPY-Y2 antag)
CNc1ncc(CN(Cc2ccc(OC)cc2OC)CC2CCCO2)cn1 (configuration not stated)	none (no result: NPY-Y1 PAM-ag, NPY2 pot ag, NPY-Y1 antag, NPY-Y2 antag)
COc1ccc(NC(=O)c2ccc(C)cc2)c(OC)c1	none
Clc1ccc(OCCOCCOc2cccc3cccnc23)c(Br)c1	NPY-Y2 antag 18.2 | NPY1 antag ctr 23.9 | NPY2 antag conf 53.4
